Results: ChEMBL document CHEMBL1127022, “Transformation of monoamine oxidase-B primary amine substrates into time-dependent inhibitors. Tertiary amine homologues of primary amine substrates” (J Med Chem, 1993)

How the values were obtained:
[1] = target: T1, Amine oxidase [flavin-containing] B (Bos taurus, UniProt P56560); test: Inhibition of Monoamine oxidase-B from Bovine liver
T1 sequence (P56560 whole entry): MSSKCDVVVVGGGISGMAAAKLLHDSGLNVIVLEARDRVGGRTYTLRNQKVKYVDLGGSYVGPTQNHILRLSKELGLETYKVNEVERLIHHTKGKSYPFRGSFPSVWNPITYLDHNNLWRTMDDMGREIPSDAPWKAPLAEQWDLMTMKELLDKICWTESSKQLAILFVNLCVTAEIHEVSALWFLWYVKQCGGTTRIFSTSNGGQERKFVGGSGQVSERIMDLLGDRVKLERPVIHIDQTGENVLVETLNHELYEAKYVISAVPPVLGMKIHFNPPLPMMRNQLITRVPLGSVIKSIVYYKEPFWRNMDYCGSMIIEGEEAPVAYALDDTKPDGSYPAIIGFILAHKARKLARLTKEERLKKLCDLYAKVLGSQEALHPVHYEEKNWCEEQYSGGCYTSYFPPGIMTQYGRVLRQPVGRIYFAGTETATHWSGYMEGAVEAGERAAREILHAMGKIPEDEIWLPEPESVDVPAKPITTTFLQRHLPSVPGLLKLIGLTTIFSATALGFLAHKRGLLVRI
Method in brief: (§1)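 Bovine liver MAO-B was added to inhibitor at various concentrations in 100 mM potassium phosphate, pH 7.40, with 2.0 mM β-mercaptoethanol or glutathione, at 25 °C. Aliquots taken over time were assayed with 0.5 mM cinnamylamine in 100 mM Tris, pH 9.0, and corrected against a no-inhibitor control. Ki and kinact came from Kitz–Wilson analysis.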

[2] = target: T1, Amine oxidase [flavin-containing] B; test: Inactivation kinetic constant Monoamine oxidase-B from Bovine liver; conditions: cattle; method in brief: as §1
[3] = target: T1, Amine oxidase [flavin-containing] B; test: Catalysis activity was calculated for Monoamine oxidase-B from Bovine liver; conditions: cattle
Method in brief: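 Purified bovine liver MAO-B, with the test amine as substrate. Km and kcat were obtained by following the rate of hydrogen peroxide formation.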

Row | Compound | Ki [1] [mM] | kinact [2] [s⁻¹] | k cat [3] [s⁻¹]
1 | CN(C)CCCc1ccccc1 | 0.38 | 0.00717 | 0.21
2 | CCCNCCc1ccccc1 | 4 | 0.0767 | 
3 | CN(C)CCc1ccccc1 | 7.1 | 0.128 | 1.4
4 | CN(C)CCCCc1ccccc1 | 10 | 4.83e-05 | 
5 | CCCCCN(C)C | 2.1 | 0.000267 | 
6 | CN(C)CCC(=O)c1ccccc1 | 0.35 | 0.0288 | 
